Measurements from ChEMBL document CHEMBL1671655, “Anidulafungin is fungicidal and exerts a variety of postantifungal effects against Candida albicans, C. glabrata, C. parapsilosis, and C. krusei isolates” (2009).
In brackets after ≈: the same amount, converted by molar mass. Activity calls are given as the source filed them. No cut-off for these calls is given here. Starred links: 1 amine or outer side, 2 acyl side, 3 side chain; linkers in the order of their positions; H or OH if unused. Positions of bridges follow the written chain, without caps; N, C: chain ends. Non-standard residues stand in square brackets, D forms with d. Residues, ends and D or L forms follow the SMILES beside them. *: point of attachment. pTerphenylCO(4''-OnC5H11) = CCCCCOc1ccc(-c2ccc(-c3ccc(C(=O)*)cc3)cc2)cc1; Orn(4R-OH,5R-OH) = O=C([C@H](C[C@@H](O)[C@@H](O)N[*:3])N[*:1])[*:2]; hTyr(3S-OH,4S-OH) = N[C@H](C(=O)O)[C@H](O)[C@@H](O)c1ccc(O)cc1; Pro(3S-OH,4S-Me) = C[C@H]1CN[C@H](C(=O)O)[C@H]1O; Hyp = O=C(O)[C@@H]1C[C@@H](O)CN1

Legend:
Candida parapsilosis [1] = assay: Antifungal activity against Candida parapsilosis isolate A by CLSI M27-A3 broth microdilution method; format: functional; conditions: Lodderomyces parapsilosis
Procedure, shortened: (§1)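 CLSI M27-A3 broth microdilution in RPMI 1640 buffered to pH 7.0 with MOPS. Starting inoculum 0.5 x 10^3 to 2.5 x 10^3 cells/ml, incubated at 35°C. MIC read as the lowest concentration giving >50% growth reduction versus control. Each isolate tested on at least three occasions.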

Candida albicans [2] = assay: Increase in susceptibility to calcofluor white in Candida albicans ATCC 90028 assessed as cell wall damage at 4 times MIC after 1 hr relative to control; format: functional, organism-based
Procedure, shortened: (§2)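 Cells recovered 8 h after a 1-h drug exposure were grown to exponential phase in YPD with 1% glucose and adjusted to OD599 0.1. Undiluted and 10-fold serially diluted cultures were spotted onto YPD plates containing calcofluor white, then incubated at 30°C for 72 h. Growth compared with no-drug control cells; triplicate.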

Candida parapsilosis [3] = assay: Antifungal activity against Candida parapsilosis isolate S by CLSI M27-A3 broth microdilution method; format: functional; conditions: Lodderomyces parapsilosis; procedure, shortened: as §1
Candida parapsilosis [4] = assay: Increase in susceptibility to calcofluor white in Candida parapsilosis isolate 1 assessed as cell wall damage at 16 times MIC after 1 hr relative to control; format: functional, organism-based
Procedure, shortened: (§3)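 Candida given a 1-h anidulafungin pulse in MOPS-buffered RPMI 1640 (pH 7.0) at 35°C, washed three times by centrifugation, and regrown drug-free. Cells collected 8 h later, grown in YPD with 1% glucose to exponential phase, and set to OD599 0.1. Undiluted culture and 10-fold dilutions (4 µl) spotted on YPD plates with calcofluor white, then 30°C for 72 h. Triplicate; compared with no-drug cells.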

Nakaseomyces glabratus [5] = assay: Fungicidal activity against Candida glabrata isolate 3 assessed as log reduction in bacterial count at 4 times MIC after 48 hrs by time-kill analysis; format: functional; conditions: isolate 3, 48 h
Procedure, shortened: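 Isolates subcultured twice on SDA, suspended to 0.5 McFarland, giving ~1 x 10^5 to 5 x 10^5 CFU/ml in MOPS-buffered RPMI 1640 (pH 7.0) with or without drug at multiples of MIC (MIC by CLSI M27-A3). Tubes shaken at 35°C with continuous drug. Sampled at 0–48 h, diluted 10-fold and plated on SDA; CFU counted after 48 h at 35°C. Run twice per isolate; means.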

Candida albicans [6] = assay: Antifungal activity against Candida albicans isolate 1 assessed as time period for bacterial growth inhibition at 16 times MIC after 1 hr drug exposure; format: functional
Procedure, shortened: (§4)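 Inoculum of about 1 x 10^5 to 5 x 10^5 CFU/ml in MOPS-buffered RPMI (pH 7.0), shaken at 35°C and exposed to drug for 1 h. Cells then washed and centrifuged three times and resuspended in drug-free warm RPMI. Samples plated on SDA at 0, 2, 4, 8, 12, 24 and 48 h, with CFU counted after 48 h at 35°C. Run twice per isolate; values are means.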

Nakaseomyces glabratus [7] = assay: Increase in susceptibility to calcofluor white in Candida glabrata isolate 3 assessed as cell wall damage at 4 times MIC after 1 hr relative to control; format: functional, organism-based; procedure, shortened: as §2
Candida parapsilosis [8] = assay: Increase in susceptibility to SDS in Candida parapsilosis isolate A assessed as cell wall damage at MIC after 1 hr relative to control; format: functional, organism-based
Procedure, shortened: (§5)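 Cells recovered 8 h after a 1-h drug exposure were grown in YPD with 1% glucose to exponential phase and adjusted to OD599 0.1. Undiluted culture and 10-fold serial dilutions were spotted onto YPD plates containing SDS (0.01 to 0.04%), then incubated 72 h at 30°C. Growth compared with unexposed control cells; triplicate.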

Candida parapsilosis [9] = assay: Fungicidal activity against Candida parapsilosis isolate 1 assessed as log reduction in bacterial count at 16 times MIC after drug exposure for 1 hr followed by washout measured after 48 hrs in the absence of drug by PAFE study; format: functional; conditions: Lodderomyces parapsilosis
Procedure, shortened: (§6)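 Starting inoculum ~1 x 10^5 to 5 x 10^5 CFU/ml in MOPS-buffered RPMI 1640 (pH 7.0) with drug at multiples of the CLSI M27-A3 MIC. After 1 h at 35°C, cells washed and centrifuged three times at 1,400 x g for 10 min, then resuspended in warm drug-free RPMI. Shaken at 35°C and plated on SDA at 0–48 h; CFU counted after 48 h. Run twice per isolate; means.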

Candida parapsilosis [10] = assay: Fungicidal activity against Candida parapsilosis isolate A assessed as log reduction in bacterial count at 4 times MIC after 48 hrs by time-kill analysis; format: functional; conditions: Lodderomyces parapsilosis
Procedure, shortened: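 Isolates subcultured twice on SDA, then suspended to 0.5 McFarland and diluted into RPMI 1640 (MOPS, pH 7.0) with or without anidulafungin, giving about 1 x 10^5 to 5 x 10^5 CFU/ml. Tubes were shaken at 35°C. Samples were taken at 0, 2, 4, 8, 12, 24 and 48 h, serially diluted 10-fold, plated on SDA, and CFU counted after 48 h at 35°C. Each isolate was run twice; mean values.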

Candida parapsilosis [11] = assay: Fungicidal activity against Candida parapsilosis isolate S assessed as log reduction in bacterial count at 16 times MIC after drug exposure for 1 hr followed by washout measured after 48 hrs in the absence of drug by PAFE study; format: functional; conditions: Lodderomyces parapsilosis
Procedure, shortened: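 Inoculum about 1 x 10^5 to 5 x 10^5 CFU/ml in RPMI 1640 (MOPS, pH 7.0) with drug, shaken at 35°C for 1 h. Cells were then washed and centrifuged at 1,400 x g for 10 min (3 cycles) and resuspended in warm drug-free RPMI. Samples plated on SDA at 0, 2, 4, 8, 12, 24 and 48 h; CFU counted after 48 h at 35°C. Run twice per isolate; means.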

Nakaseomyces glabratus [12] = assay: Fungicidal activity against Candida glabrata isolate 1 assessed as log reduction in bacterial count at 4 times MIC after drug exposure for 1 hr followed by washout measured after 48 hrs in the absence of drug by PAFE study; format: functional; procedure, shortened: as §6
Candida albicans [13] = assay: Increase in susceptibility to SDS in Candida albicans ATCC 90028 assessed as cell wall damage at 16 times MIC after 1 hr relative to control; format: functional, organism-based; procedure, shortened: as §5
Nakaseomyces glabratus [14] = assay: Increase in susceptibility to SDS in Candida glabrata isolate 1 assessed as cell wall damage at MIC after 1 hr relative to control; format: functional, organism-based; procedure, shortened: as §5
Nakaseomyces glabratus [15] = assay: Antifungal activity against Candida glabrata by NCCLS M27A broth microdilution method; format: functional
Candida parapsilosis [16] = assay: Increase in susceptibility to SDS in Candida parapsilosis isolate 1 assessed as cell wall damage at MIC after 1 hr relative to control; format: functional, organism-based; procedure, shortened: as §5
Candida parapsilosis [17] = assay: Antifungal activity against Candida parapsilosis isolate 1 coincubated with mouse J774 macrophages assessed as macrophage induced bacterial cell killing at 4 times MIC (reference value: 22 +/- 12 %); format: functional
Candida albicans [18] = assay: Fungicidal activity against Candida albicans isolate 2 assessed as log reduction in bacterial count at MIC after drug exposure for 1 hr followed by washout measured after 48 hrs in the absence of drug by PAFE study; format: functional; procedure, shortened: as §6
Nakaseomyces glabratus [19] = assay: Increase in susceptibility to SDS in Candida glabrata isolate 1 assessed as cell wall damage at 16 times MIC after 1 hr relative to control; format: functional, organism-based; procedure, shortened: as §5
Candida albicans [20] = assay: Antifungal activity against Candida albicans ATCC 90028 assessed as time period for bacterial growth inhibition at 4 times MIC after 1 hr drug exposure; format: functional; procedure, shortened: as §4
Pichia kudriavzevii = assay: Increase in susceptibility to calcofluor white in Candida krusei isolate ATCC 6258 assessed as cell wall damage at MIC after 1 hr relative to control; format: functional, organism-based; procedure, shortened: as §3

SMILES: CCCCCOc1ccc(-c2ccc(-c3ccc(C(=O)N[C@H]4C[C@@H](O)[C@@H](O)NC(=O)[C@@H]5[C@@H](O)[C@@H](C)CN5C(=O)[C@H]([C@@H](C)O)NC(=O)[C@H]([C@H](O)[C@@H](O)c5ccc(O)cc5)NC(=O)[C@@H]5C[C@@H](O)CN5C(=O)[C@H]([C@@H](C)O)NC4=O)cc3)cc2)cc1 [ANIDULAFUNGIN] ({pTerphenylCO(4''-OnC5H11)}-[Orn(4R-OH,5R-OH)]T[Hyp][hTyr(3S-OH,4S-OH)]T[Pro(3S-OH,4S-Me)]; lactam 1-C)
- MIC (Candida parapsilosis [1]): 2 µg/mL (≈ 1.75 µM)
- Activity (Candida albicans [2]): Active
- MIC (Candida parapsilosis [3]): 1 µg/mL (≈ 0.877 µM)
- Activity (Candida parapsilosis [4]): Active
- log reduction (Nakaseomyces glabratus [5]): 2.76 log CFU/ml
- Time (Candida albicans [6]): 8 h
- Activity (Nakaseomyces glabratus [7]): Active
- Activity (Candida parapsilosis [8]): Active
- log reduction (Candida parapsilosis [9]): 3.17
- log reduction (Candida parapsilosis [10]): 3.19 log CFU/ml
- log reduction (Candida parapsilosis [11]): 3.05
- log reduction (Nakaseomyces glabratus [12]): 2.81
- Activity (Candida albicans [13]): Active
- Activity (Nakaseomyces glabratus [14]): Active
- MIC90 (Nakaseomyces glabratus [15]): 0.06 µg/mL (≈ 0.0526 µM)
- Activity (Candida parapsilosis [16]): Active
- inhibition (INH) (Candida parapsilosis [17]): 27%
- log reduction (Candida albicans [18]): 0.86
- Activity (Nakaseomyces glabratus [19]): Active
- Time (Candida albicans [20]): 8 h
- Activity (Pichia kudriavzevii): Active
